Experimental findings from paper PMC11656131 (Angewandte Chemie (International Ed. in English), 2024) are described below.

Entries after “also recorded” stand apart in the source; their conditions may differ.

The assay concerns the target T1, CERT (Homo sapiens, UniProt Q9Y5P4).
T1 sequence (Q9Y5P4 1-598 isoform Q9Y5P4-2): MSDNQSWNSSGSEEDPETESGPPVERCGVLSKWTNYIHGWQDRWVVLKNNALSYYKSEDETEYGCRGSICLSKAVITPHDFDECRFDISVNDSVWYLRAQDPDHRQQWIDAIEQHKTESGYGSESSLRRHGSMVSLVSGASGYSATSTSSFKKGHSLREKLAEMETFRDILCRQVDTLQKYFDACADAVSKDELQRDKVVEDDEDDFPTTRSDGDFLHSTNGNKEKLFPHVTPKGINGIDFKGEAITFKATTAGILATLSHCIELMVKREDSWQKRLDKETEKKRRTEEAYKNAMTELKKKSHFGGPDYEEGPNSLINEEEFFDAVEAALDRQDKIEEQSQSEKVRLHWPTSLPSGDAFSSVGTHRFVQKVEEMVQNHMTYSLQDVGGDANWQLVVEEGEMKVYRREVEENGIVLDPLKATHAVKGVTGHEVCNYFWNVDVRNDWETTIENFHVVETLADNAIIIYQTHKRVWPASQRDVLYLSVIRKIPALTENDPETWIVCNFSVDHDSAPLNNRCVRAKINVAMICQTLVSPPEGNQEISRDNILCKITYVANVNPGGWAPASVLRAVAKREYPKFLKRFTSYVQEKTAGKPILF
In words: NanoBRET live-cell CERT assay. The class given is cell-based. Conditions: cells pre-treated with SACLAC. Summed up:
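HeLa cells (or CERT-deficient HeLa) were transfected with NLuc fused N-terminally to full-length CERT, split into 96-well plates next day and incubated overnight. Nano-Glo Vivazine live-cell substrate was added, then NR-Cer acceptor (0.2 µM, or titrated) with test compound. mBRET was read relative to untreated (100% BRET). Library screen at 0.2 µM in single determination; dose-response in triplicate, Hill fit.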

On to `CCCCCCCCCCCCCCC[C@@H](O)[C@H](CO)NC(=O)CCl` [SACLAC], for which the “mBRET after pre-treatment with acid ceramidase inhibitor” value is recorded as “no effect on BRET efficiency; also recorded: only slightly elevated mBRET values”.
